XBP1 UPR activ = activators of adaptive arm of unfolded protein response (XBP1) | CHO-XBP1 luciferase reporter, IRE1-XBP1 UPR activation, luminescence; percent of tunicamycin response, DMSO as zero | activation, % at 20 µM | 0.33% of 330,000 active;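 active = versus positive control, 20 µM dose yields 30% or more activation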;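 note: 100% = tunicamycin at 10 µg/mL and 0% = DMSO only wells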
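Test system: CHO-XBP1 luciferase reporter cells | Buffer or medium: Serum-containing F12 medium, 10% FBS | Schedule: 6 h compound exposure at 37 °C, 5% CO2 | Detection: Steady-Glo luciferase glow luminescence, 10 min after reagent addition | Read-out basis: Activation, % of tunicamycin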
CHOP inhibitor = CHOP inhibition in unfolded protein response | CHO-K1 CHOP-promoter luciferase, tunicamycin-induced, 15-18 h | AID 2732 | 3.8% of 220,000 active | inhibition, % at 10 µM;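 active = compounds that reduced the stress-induced luciferase reporter signal by more than about 70% of percent inhibition, limit read from the data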;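 note: 0% = tunicamycin plus vehicle and 100% = wells without tunicamycin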
CTSL1 counter = blocks F. hepatica cathepsin L1 in PFM18AAP counter-screen | AID 1906 | inhibition, % at 5.96 µM | recombinant F. hepatica cathepsin L1, Z-Leu-Arg-MCA fluorescence | 0.49% of 300,000 active;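 active = inhibition above the mean of all tested compounds plus 3 SD, set per screening campaign, cut at about 17% in these data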;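 note: 0% = plate median of test compound wells and 100% = 1 µM Z-Phe-Ala-diazomethylketone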
UCH37 inh = blocks the human deubiquitinase UCH37. purified proteasome/UCH37, Ub-AMC cleavage fluorescence. 0.33% of 330,000 active. inhibition, % (concentration not given with the values). AID 588478. Q9Y5K5;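 active = mean inhibition over replicate wells above about 20%, limit read from the data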;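 note: 0% = compound-free wells with enzyme and 100% = wells lacking proteasome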
Target sequence (Q9Y5K5 whole entry, looked up): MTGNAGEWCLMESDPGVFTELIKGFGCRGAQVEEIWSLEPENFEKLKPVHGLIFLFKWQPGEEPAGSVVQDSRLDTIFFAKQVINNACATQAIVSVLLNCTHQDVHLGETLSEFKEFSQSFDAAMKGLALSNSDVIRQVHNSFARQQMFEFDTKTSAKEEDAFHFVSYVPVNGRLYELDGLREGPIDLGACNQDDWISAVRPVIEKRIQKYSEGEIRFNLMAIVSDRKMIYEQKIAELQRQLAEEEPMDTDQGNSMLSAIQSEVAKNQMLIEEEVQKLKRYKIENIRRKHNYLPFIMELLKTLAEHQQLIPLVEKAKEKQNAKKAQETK
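assay system = human UCH37 enzyme supplied as purified proteasome complex | amount = proteasome at 0.15 nM in the dispensed enzyme solution | schedule = 30 min compound-proteasome preincubation then 25 min substrate reaction, room temperature | measured by = fluorescence, ex 355 nm, em 460 nm | benchmarks = no-proteasome wells (full inhibition) and compound-free wells (no inhibition)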
UPR CHOP act = apoptotic UPR (CHOP) activation | CHO-CHOP luciferase reporter, luminescence; percent of tunicamycin response over DMSO baseline | activation, % at 10 µM | 0.34% of 330,000 active;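 active = at 10 µM dose, activation of 40% or more, normalized to positive control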;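 note: 100% = tunicamycin at 10 µg/mL and 0% = DMSO alone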
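Evaluation: % reporter activation, DMSO baseline versus tunicamycin full activation; System: CHO-CHOP luciferase reporter cell line; Input: 500 cells/well; Incubation: 6 h compound treatment, 37 °C; Measured by: Steady-Glo luciferase luminescence; Dosing: one dose, 10 µM in 0.5% DMSO; Buffer or medium: F12 medium, 10% FBS; Benchmarks: positive tunicamycin 10 µg/mL, negative DMSO alone.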
The depositor's hits bear a star; i = inactive; / = no result given. The entries come from a sample that favours hits as a whole.

SMILES	XBP1 UPR activ	CHOP inhibitor	CTSL1 counter	UCH37 inh	UPR CHOP act
CSc1ccc(S(=O)(=O)NCCOc2ccccc2C)cc1	-1.2	71.6*	-1.1	-1.8	0.4
COc1ccc2nc(NC(=O)Nc3cccc4ccccc34)sc2c1	8.8	87.9*	2.7	-16.1	6.0
Cc1ccc(C)c(N2CCN(C(=O)c3ccc(CS(=O)(=O)c4ccccc4C)o3)CC2)c1	3.4	/	-2.9	6.4	0.0
O=C1CCCCC1C(Nc1ccc(Br)cc1)c1ccccc1 (stereo not drawn)	3.2	79.8*	0.2	6.5	-0.9
COc1ccccc1-n1nnnc1SCC(=O)Nc1cc(C)on1	0.2	70.2*	1.7	2.5	-3.6
O=C1CC(N2CCC(Cc3ccccc3)CC2)C(=O)N1CCc1ccccc1 (stereo not drawn)	-2.5	71.7*	-1.7	1.7	-1.3
CCCCCc1c(C)nc(Nc2nc(C)c3cc(OC)ccc3n2)[nH]c1=O	17.9	89.7*	5.1	-6.4	1.3
Clc1ccc(-c2nnc(CSc3nnc(-c4cccs4)o3)o2)cc1	-2.3	70.4*	5.8	4.8	3.2
COc1ccc(C(=O)OCC(=O)c2c[nH]c3ccccc23)c(OC)c1	2.6	/	/	-2.9	6.1
COc1ccc2nc(NC(=O)CSc3nc(C)cc(C)n3)sc2c1	-1.7	-1.2	7.7	2.3	2.2
CC1Oc2ccccc2C=C1C=NNC(=O)c1cccnc1 (stereo not drawn)	/	/	/	-42.1	/
CCOC(=O)c1ccc(Oc2nc(N(C)C)nc(N(C)C)n2)cc1	0.2	71.3*	4.7	1.2	-1.1
COc1ccc(C2CC(c3cccs3)=NN2C(=O)c2ccccc2)cc1OC (stereo not drawn)	0.2	/	-1.5	0.7	0.6
CC(=NNC(=O)c1cc(Cl)ccc1O)C12CC3CC(CC(C3)C1)C2	/	/	/	-92.2	/
Cc1ccc(C)c(NC(=O)Cc2coc3cc4c(cc23)CCC4)c1	-4.2	85.1*	5.1	3.5	-0.3
CCCCCCc1cc2cc(S(=O)(=O)c3ccc(F)c(Cl)c3)c(=O)oc2cc1O	2.4	91.5*	6.0	-221.1	0.5
O=C(Oc1ccc(C=NNC(=O)c2ccccc2O)cc1)c1ccccc1	/	/	/	-2.5	/
Cc1ccccc1NC(=O)Cn1nnc2c(cnn2-c2ccc(F)cc2)c1=O	-1.9	36.0	3.0	-53.1	0.3
C=CCN(CC=C)CCOc1cccc(Oc2ccccc2)c1	2.8	87.0*	-0.3	0.8	1.6
CCOC(=O)c1c(NC(=S)Nc2ccc(F)cc2)sc2c1CCC2	-0.3	73.6*	1.9	5.0	-1.5
O=C(NN=Cc1cn(-c2ccccc2)nc1-c1ccccc1)c1ccc2c(c1)OCO2	/	/	/	3.2	/
O=c1c2c(nc3cc(-c4ccccc4)[nH]n13)CCC2	-2.4	/	-3.0	-11.1	-2.4
Nc1ccc2c(c1)Cc1cc([N+](=O)[O-])ccc1-2	-2.7	28.7	1.5	29.2*	-0.6
Cc1[nH]n(-c2ccc(Br)cc2)c(=O)c1C=Nc1ccc(S(=O)(=O)Nc2nccs2)cc1	-1.0	90.5*	-0.7	7.7	1.7
COc1ccc(S(=O)(=O)NCCc2cn3nc(C)c(C)nc3n2)cc1	-2.3	/	3.7	i	1.5
SMILES	XBP1 UPR activ	CHOP inhibitor	CTSL1 counter	UCH37 inh	UPR CHOP act
CC(C)[C@H](NC(=O)OC(C)(C)C)c1nnc(SCC(=O)Nc2ccc(Br)cc2)o1	-3.1	73.2*	0.9	1.1	1.0
Cc1cc(C)n(CCC(=O)NN=Cc2ccc(O)cc2)n1	/	/	/	1.8	/
Cc1ccccc1C(=O)NC(CC(C)C)C(=O)OCc1cc(=O)n2cc(Br)ccc2n1 (stereo not drawn)	4.7	20.7	27.5*	1.0	4.7
CCOC(=O)N1CCC(NS(=O)(=O)c2ccc3c(c2)CCN3C(C)=O)CC1	-1.0	73.0*	8.1	1.0	-0.9
S=c1[nH]nc(COc2ccccc2)n1N=Cc1ccc(Cl)cc1Cl	/	/	/	9.0	/
CCOC(=O)c1ccccc1NC1c2ccccc2C(=O)N1c1ccc(C)cn1 (stereo not drawn)	-2.6	85.3*	-0.8	-19.4	5.3
CC1CC(C)CN(S(=O)(=O)c2ccc(C(=O)Nc3sccc3C(N)=O)cc2)C1 (stereo not drawn)	-1.4	87.3*	-3.8	-104.9	0.4
N#C/C(=C/c1ccc(N2CCCCC2)o1)C(=O)Nc1ccc(Cl)cc1	1.7	66.9	3.5	0.0	4.8
O=C1C=C(NCCN2CCOCC2)C(=O)c2cnccc21	/	21.9	100.1*	/	/
Cc1[nH][nH]c(=O)c1C(c1ccc(Br)cc1)c1c(C)[nH][nH]c1=O	-2.6	/	0.1	8.7	2.1
COc1ccc(-n2nc3c(c2NC(=O)C(C)Cl)CSC3)cc1 (stereo not drawn)	-0.1	/	2.5	-2.0	-1.6
COC(=O)C1=C(C)N(c2ccc(Cl)cc2)/C(=C/c2cccs2)C1=O	1.4	-17.4	1.1	1.2	3.7
COc1ccc(/C=N/n2c(-c3ccco3)nc3ccccc3c2=O)cc1	2.1	80.0*	-0.9	/	2.6
N/C(=N\S(=O)(=O)c1cccs1)c1ccccc1	-0.8	13.3	-2.2	1.8	0.3
CC(C)CC(NC(=O)C1CCC(=O)N1)C(=O)NC(CC(C)C)C(=O)N1CCCC1C(N)=O (stereo not drawn)	-5.2	/	17.1*	1.1	2.8
O=C(CNCC1CCCCC1)Nc1ccc(OC(F)(F)F)cc1	0.9	90.6*	-0.3	3.3	-1.5
CN(C)C(=O)Cn1cnc2c(cnn2-c2ccccc2Cl)c1=O	-0.9	89.4*	-3.6	-0.5	0.7
Cc1ccc(NC(=O)c2cc(S(=O)(=O)NCCc3ccccc3)ccc2F)cc1Cl	-1.4	84.2*	0.1	4.4	0.3
O=C(OCC(=O)c1c[nH]c2ccccc12)c1cc2ccccc2cc1O	1.0	72.6*	1.9	/	1.9
N#C/C(=C/c1ccc(CNC(=O)C(=O)Nc2cc(Cl)cc(Cl)c2)o1)C(=O)NCc1cccnc1	21.2	82.0*	-4.9	-9.0	-0.3
COc1ccccc1NS(=O)(=O)c1cc([N+](=O)[O-])ccc1N/N=C/c1c(C)[nH]c2ccccc12	2.7	84.3*	2.1	/	-0.3
COc1ccc(NC(=O)c2ccc(NC(=O)c3cccs3)cc2)cc1	7.4	/	1.2	-27.8	1.1
COc1cc2nc(CN(C)Cc3ccc(SC)cc3)[nH]c(=O)c2cc1OC	-1.1	24.9	1.3	4.8	-1.0
O=C(Nc1ccc2nsnc2c1)N1CCCCC1	-0.6	29.9	1.6	-50.3	1.4
Cc1nn(C(=O)c2ccco2)c(C)c1Sc1ccccc1	-5.5	92.8*	-4.4	4.0	1.5
CCOc1ccc(C2=C(C=C(C#N)C#N)C(c3ccccc3)c3ccccc3O2)cc1 (stereo not drawn)	0.0	4.5	-0.9	6.1	1.5
Cc1ccc(-c2onc3ccc(Cl)cc23)cc1	-1.1	64.1	-3.8	0.1	0.9
Fc1ccc(C=Nn2c(COc3ccccc3)n[nH]c2=S)cc1	/	/	/	3.6	/
Cc1ccc(C=NNC(=O)c2c(-c3ccccc3)noc2C)o1	/	/	/	6.7	/

Screens deposited in PubChem BioAssay by several laboratories.
